The test system of series [1] is Human immunodeficiency virus 2. The series can be described thus: Antiviral activity against HIV2 ROD infected in human MT4 cells assessed as protection against viral-induced cytotoxicity after 5 days by MTT assay. The class given is functional, organism-based. To be noted: Human immunodeficiency virus 2, ISOLATE ROD, MT4, 120 h. An outline of the steps: (§1)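 MT-4 cells were infected with HIV-1 IIIB or HIV-2 ROD stock at 100–300 CCID50 and exposed to serial fivefold compound dilutions, with untreated virus-infected and mock-infected controls. Cell viability was read by MTT after 5 days.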
On the technique in general: Tetrazolium dyes change colour on reduction, which living cells bring about.

Series [2] in a line: Cytotoxicity against human MT4 cells after 5 days by MTT assay. It counts as cell-based. The method, boiled down:
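Mock-infected MT-4 cells (6 × 10⁵ cells/mL) were exposed to serial fivefold compound dilutions. Viability was measured by MTT after 5 days.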

Series [3] relates to Human immunodeficiency virus 1. Description: Antiviral activity against HIV1 3B infected in human MT4 cells assessed as protection against viral-induced cytotoxicity after 5 days by MTT assay. The class given is functional, organism-based. The following applies: Human immunodeficiency virus 1, 3B, MT4, 120 h. The method, boiled down:
as §1

Series [4] is described as follows: Selectivity index, ratio of CC50 for human MT4 cells to EC50 for HIV-2 ROD infected in human MT4 cells. It counts as toxicity, cell-based. The following applies: read-out: Ratio CC50/EC50. An outline of the steps: (§2)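 Ratio CC50/EC50. Both values come from MTT viability of MT-4 cells read 5 days after infection with HIV-1 IIIB or HIV-2 ROD, or after mock infection for CC50.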

Series [5] is described as follows: Selectivity index, ratio of CC50 for human MT4 cells to EC50 for HIV-1 3B infected in human MT4 cells. The class given is toxicity, cell-based. To be noted: read-out: Ratio CC50/EC50. The method, boiled down: as §2
The test system of series [6] is Human immunodeficiency virus 1. Description: Antiviral activity against HIV1. The class given is functional, organism-based.
Series [7] deals with Human immunodeficiency virus type 1 reverse transcriptase (Human immunodeficiency virus 1, UniProt Q72547). Description: Inhibition of HIV1 reverse transcriptase assessed as inhibition of biotinylated dUTP incorporation after 1 hr by ELISA. An outline of the steps: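 Kit-based colorimetric ELISA. HIV-1 RT was incubated with template and DIG-dUTP, biotin-dUTP and dTTP, with or without inhibitor, for 1 h at 37 °C. Product was captured on streptavidin plates for 1 h at 37 °C, then anti-DIG-POD for 1 h at 37 °C, and ABTS was developed at 25 °C. A405 was read and percent inhibition calculated.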

`O=C1N(Cc2ccc(Cl)cc2Cl)c2cccn2S(=O)(=O)N1Cc1cccc(Br)c1`: the 50% effective concentration (EC50) in series [1] and in series [3] was more than 243 µM throughout. In addition, in series [2], the CC50 (commonly the concentration that lowers cell viability or growth by half) at 120 h is more than 243 µM. Besides, the selectivity ratio in series [4] stood at 1.

Turning to `O=C1N(Cc2ccc(F)cc2)c2cccn2S(=O)(=O)N1Cc1ccccc1`, the 50% effective concentration (EC50) (as a rule, the concentration needed to bring the measured effect to its halfway point) is more than 150 µM in series [1] and more than 190 µM in series [3]. The compound further yielded a half-maximal cytotoxic concentration (CC50) at 120 h in series [2] of 150 µM. The selectivity ratio in series [5] and in series [4] was less than 1 in each case.

Turning to `Cn1ncc2c1S(=O)(=O)N(Cc1ccccc1)C(=O)N2Cc1ccccc1Cl`, the half-maximal effective concentration (EC50) in series [6] was more than 300 µM.

As to `O=C1N(Cc2ccccc2)c2cccn2S(=O)(=O)N1Cc1cccc(F)c1`, the results for the EC50 in series [1] and in series [3] were more than 324 µM and 52 µM, respectively. In addition, the half-maximal cytotoxic concentration (CC50) at 120 h in series [2] turned out to be 288 µM. For the same compound, the selectivity ratio in series [5] worked out at 6; in series [4], 1.

In the case of `O=C1N(C/C=C/c2ccccc2)c2cccn2S(=O)(=O)N1Cc1ccccc1`, the EC50 in series [1] and in series [3] was more than 318 µM in each case. Besides, the CC50 at 120 h in series [2] is more than 318 µM. Further, the selectivity ratio in series [4] is 1.

In series [2], `N#CCN1C(=O)N(Cc2ccccc2)S(=O)(=O)c2cscc21` showed a CC50 at 120 h of 503 µM. In addition, in series [5], the selectivity ratio was 559.

Consider `C=CCN1C(=O)N(Cc2ccccc2)S(=O)(=O)n2cccc21`, for which the concentration for a half-maximal effect (EC50) in series [1] and in series [3] was more than 802 µM in each case. For the same compound, the CC50 at 120 h in series [2] is more than 802 µM. The selectivity ratio in series [5] is more than 1; in series [4], less than 1.

As to `N#Cc1cccc(CN2C(=O)N(Cc3ccccc3)S(=O)(=O)n3cccc32)c1`, the values for the EC50 in series [1] and in series [3] were more than 318 µM and 6.5 µM, respectively. Moreover, the 50% cytotoxic concentration (CC50) at 120 h in series [2] was more than 318 µM. Further, the values for the selectivity ratio in series [5] and in series [4] were more than 49 and 1, respectively.

Take `O=C1N(Cc2ccc(Cl)cc2Cl)c2cccn2S(=O)(=O)N1Cc1ccccc1`: the EC50 in series [1] is more than 273 µM; in series [3], more than 218 µM. The same compound came in with a CC50 at 120 h in series [2] of 218 µM. Further, the selectivity ratio in series [5] and in series [4] was less than 1 throughout.

With `O=C1N(Cc2ccccc2Cl)c2cccn2S(=O)(=O)N1Cc1cccc(F)c1`, the half-maximal effective concentration (EC50) is more than 262 µM in series [1] and 11 µM in series [3]. For the same compound, half-maximal cytotoxicity in series [2] (CC50 at 120 h) was put at 231 µM. In addition, the figures for the selectivity ratio in series [5] and in series [4] were 21 and less than 1, respectively.

On to `O=C1N(Cc2ccc(Cl)cc2Cl)c2cccn2S(=O)(=O)N1Cc1cccc(Cl)c1`, for which the EC50 in series [1] is more than 265 µM; in series [3], more than 251 µM. This compound came in with a CC50 at 120 h in series [2] of 251 µM. Further, the selectivity ratio in series [5] was less than 1; in series [4], 1.

For `Nc1ccn([C@@H]2CS[C@H](CO)O2)c(=O)n1` [LAMIVUDINE], the concentration for a half-maximal effect (EC50) in series [1] was determined as 5.9 µM; in series [3], 1.8 µM. The CC50 at 120 h in series [2] was more than 87 µM. Moreover, the selectivity ratio in series [5] was more than 47; in series [4] it was more than 15.

On to `O=C1N(Cc2ccccc2)c2cccn2S(=O)(=O)N1Cc1ccccc1`, for which the EC50 is more than 267 µM in series [1] and 43 µM in series [3]. The compound also came in with a CC50 at 120 h in series [2] of 196 µM. Besides, the selectivity ratio is 5 in series [5] and less than 1 in series [4].

Take `O=C1N(Cc2cccc(Cl)c2)c2cccn2S(=O)(=O)N1Cc1ccccc1`: the EC50 is more than 239 µM in series [1] and 40 µM in series [3]. Moreover, the cytotoxic concentration (CC50) at 120 h in series [2] came to 196 µM. In addition, the selectivity ratio in series [5] is 5; in series [4], less than 1.

As to `O=C1N(Cc2ccccc2Cl)c2cscc2S(=O)(=O)N1Cc1ccccc1`, in series [2], the cytotoxic concentration (CC50) at 120 h was more than 119 µM. The compound further registered an EC50 in series [6] of 0.01 µM. For the same compound, the selectivity ratio in series [5] was more than 119.

Consider `N#Cc1ccccc1CN1C(=O)N(Cc2cccc(Cl)c2)S(=O)(=O)n2cccc21`, for which the EC50 in series [1] is more than 293 µM; in series [3], 8.9 µM. The CC50 at 120 h in series [2] is more than 293 µM. Also, the figures for the selectivity ratio in series [5] and in series [4] were more than 33 and 1, respectively.

In the case of `N#Cc1ccccc1CN1C(=O)N(Cc2ccccc2)S(=O)(=O)n2cccc21`, the EC50 was more than 318 µM in series [1] and 5.1 µM in series [3]. Besides, the IC50 – broadly, the concentration needed to halve the response being measured – in series [7] is 56.9 µM. Moreover, the CC50 at 120 h in series [2] is more than 318 µM. Also, the selectivity ratio in series [5] is more than 63; in series [4], 1.

On to `O=C1N(Cc2ccccc2Br)c2cccn2S(=O)(=O)N1Cc1ccccc1`, for which the values for the EC50 in series [1] and in series [3] were more than 226 µM and 30 µM, respectively. This compound also came in with a cytotoxic concentration (CC50) at 120 h in series [2] of 226 µM. The selectivity ratio in series [5] was 8; in series [4], less than 1.

The compound `Cn1ncc2c1N(Cc1ccccc1Cl)S(=O)(=O)N(Cc1ccccc1)C2=O` displayed an EC50 in series [6] of more than 20 µM.

For `Cc1ccc(CN2C(=O)N(Cc3ccccc3)S(=O)(=O)n3cccc32)cc1`, the EC50 in series [1] and in series [3] was more than 241 µM each time. The compound also had a half-maximal cytotoxic concentration (CC50) at 120 h in series [2] of 241 µM. Moreover, the selectivity ratio in series [5] and in series [4] was less than 1 in each case.

`N#CCN1C(=O)N(Cc2cccc(F)c2)S(=O)(=O)n2cccc21`: the EC50 in series [1] was more than 187 µM; in series [3], 34 µM. The same compound gave a CC50 at 120 h in series [2] of 172 µM. For the same compound, the selectivity ratio in series [5] is 5; in series [4], less than 1.

`O=C1N(Cc2cccc(Cl)c2)c2cccn2S(=O)(=O)N1Cc1cccc(F)c1`: the concentration for a half-maximal effect (EC50) was more than 212 µM in series [1] and 7.2 µM in series [3]. This compound came in with a CC50 at 120 h in series [2] of 208 µM. Moreover, the selectivity ratio in series [5] is 29; in series [4], less than 1.

`Nc1ccn([C@H]2CC[C@@H](CO)O2)c(=O)n1` [ZALCITABINE] returned a CC50 at 120 h in series [2] of more than 95 µM. Moreover, in series [5], the selectivity ratio was more than 68.

The compound `Cc1ccnc2c1NC(=O)c1cccnc1N2C1CC1` [NEVIRAPINE] came in with a CC50 at 120 h in series [2] of more than 15 µM.

Turning to `N#CCN1C(=O)N(Cc2ccccc2)S(=O)(=O)n2cccc21`, the figures for the EC50 in series [1] and in series [3] were more than 180 µM and more than 187 µM, respectively. The compound further returned a CC50 at 120 h in series [2] of 180 µM. Also, the selectivity ratio in series [5] and in series [4] was less than 1 each time.

In the case of `O=C1N(Cc2ccc(Cl)cc2Cl)c2cccn2S(=O)(=O)N1Cc1cccc(F)c1`, the values for the EC50 in series [1] and in series [3] were more than 275 µM and more than 249 µM, respectively. This compound also showed a half-maximal cytotoxic concentration (CC50) at 120 h in series [2] of 249 µM. For the same compound, the selectivity ratio in series [5] was less than 1; in series [4] it was 1.

Regarding `O=C1N(Cc2ccccc2Cl)c2cccn2S(=O)(=O)N1Cc1ccccc1`, the values for the concentration for a half-maximal effect (EC50) in series [1] and in series [3] were more than 311 µM and 23 µM, respectively. Besides, the CC50 at 120 h in series [2] is 291 µM. Moreover, the selectivity ratio in series [5] amounted to 12; in series [4] it was 1.

For the compound `CC(C)=CCN1C(=O)N(Cc2ccccc2)S(=O)(=O)n2cccc21`, the half-maximal effective concentration (EC50) in series [1] is more than 226 µM; in series [3], 25 µM. This compound also had a cytotoxic concentration (CC50) at 120 h in series [2] of 226 µM. Moreover, the selectivity ratio in series [5] is 9; in series [4], less than 1.

On to `N#Cc1ccccc1CN1C(=O)N(Cc2cccc(F)c2)S(=O)(=O)n2cccc21`, for which the EC50 in series [1] was more than 305 µM; in series [3], 5.6 µM. Also, in series [7], the IC50 amounted to 58.3 µM. This compound came in with a CC50 at 120 h in series [2] of more than 305 µM. Also, the selectivity ratio in series [5] is more than 55; in series [4], 1.

Regarding `O=C1N(Cc2ccccc2Br)c2cccn2S(=O)(=O)N1Cc1cccc(F)c1`, the results for the EC50 in series [1] and in series [3] were more than 269 µM and 29 µM, respectively. In series [2], the half-maximal cytotoxic concentration (CC50) at 120 h is more than 269 µM. Moreover, the selectivity ratio is more than 9 in series [5] and 1 in series [4].

Consider `O=C1N(Cc2ccccc2Cl)c2cccn2S(=O)(=O)N1Cc1cccc(Br)c1`, for which the EC50 in series [1] was more than 260 µM; in series [3], 18 µM. Besides, the CC50 at 120 h in series [2] is more than 260 µM. In addition, the selectivity ratio in series [5] was more than 14; in series [4], 1.

The record behind these values is ChEMBL document CHEMBL2440007, “Design, synthesis and biological evaluation of N2,N4-disubstituted-1,1,3-trioxo-2H,4H-pyrrolo[1,2-b][1,2,4,6]thiatriazine derivatives as HIV-1 NNRTIs” (Bioorg Med Chem, 2013).
